Results: publication PMC7593347 (International Journal for Parasitology: Drugs and Drug …, 2020)
Where two headings read alike, the source gives them in different places.

Tests used:
C. parvum [1] = assay type: cell-based, Cryptosporidium parvum; details: for Parasite inhibition (%): C. parvum, 5 μM, HCT-8 cells, compound present from inoculation, 48 h; for inhibition at 5 µM: Cryptosporidium parvum, HCT-8, 48 h, read-out: Parasite inhibition (%)
HCT-8 cells = test: Cytotoxicity to HCT-8 cells; assay type: cell-based, human; details: read-out: Host cell IC50
C. parvum HNJ-1 strain = test: Initial epigenetic library compound screening for C. parvum; assay type: cell-based, Cryptosporidium parvum; details: for inhibition at 5 µM: Cryptosporidium parvum, HCT-8, 48 h, read-out: Parasite inhibition (%) (primary screening); for Parasite inhibition (%) (primary screening): 5 μM, 48 h, HCT-8 cells, vs DMSO, single experiment, single replicate
T. gondii RH-2F = test: T. gondii growth assay; assay type: cell-based, Toxoplasma gondii; details: 5 μM, positive control, HFF cells, 48 h
C. parvum [2] = details: ref Darkin-Rattray et al., 1996; cited from earlier work
[3] = tested on: acetylated histone H3K9 of C. parvum sporozoites; test: Acetylated histone in extracellular parasites; assay type: cell-based, Cryptosporidium parvum; details: Fig. 4A, 10 μM, incubation 30 min
C. parvum [4] = details: 100 or 200 mg/kg; ref Theodos et al., 1998; cited from earlier work
C. parvum [5] = test: C. parvum growth when compound is added after invasion of host cells; assay type: cell-based, Cryptosporidium parvum; details: 5 μM added after 3 h invasion, further 45 h, compared with DMSO control
Outline: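 HCT-8 cells (2 × 10^4/well) grown 24 h, infected with 5 × 10^4 HNJ-1 oocysts in RPMI-1640 for 3 h; test compound (5 μM) or DMSO then added for 45 h; nitazoxanide 5 μM as control. Methanol-fixed, BSA-blocked, Sporo-Glo stained; 42 fields/well imaged at 20×, parasites and nuclei counted automatically; relative to DMSO. Triplicate wells, three independent experiments.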

C. parvum [6] = details: read-out: IC50 against C. parvum, ref Bessoff et al., 2013, cited from earlier work

| SMILES | Parasite inhibition (%) (C. parvum [1]) | inhibition at 5 µM (C. parvum [1]) | IC50 (HCT-8 cells; Homo sapiens, HCT-8, 48 h) | inhibition at 5 µM (C. parvum HNJ-1 strain) | IC50 (HCT-8 cells; HCT-8 cells, 48 h) | Parasite inhibition (%) (primary screening) (C. parvum HNJ-1 strain) | further results |
| --- | --- | --- | --- | --- | --- | --- | --- |
| CC(=O)Nc1ccc(C(=O)Nc2ccccc2N)cc1 [CI-994] | no effect on growth inhibition | -15.7 ± 8.4% | 24.6 ± 2.4 µM | 88% | – | – | – |
| O=Nc1ccc(O)c2ncccc12 [NSC-3852] | 64.4 ± 0.4% | – | – | – | 36.7 ± 1 µM | 88% | – |
| CC(/C=C/C(=O)NO)=C\[C@@H](C)C(=O)c1ccc(N(C)C)cc1 [TrichostatinA] | 75.7 ± 0.8% | – | – | – | 1.6 ± 0.1 µM | 76% | – |
| CCc1nc(N)nc(N)c1-c1ccc(Cl)cc1 [pyrimethamine] | – | – | – | – | – | – | growth of T. gondii (T. gondii RH-2F): completely inhibited |
| O=C(CCCCCN1C(=O)c2cccc3cccc(c23)C1=O)NO [Scriptaid] | did not inhibit the growth | 4 ± 5.7% | 11.9 ± 1.3 µM | 10% | – | – | – |
| O=C(/C=C/C#Cc1cccc(NS(=O)(=O)c2ccccc2)c1)NO [Oxamflatin] | – | 49.8 ± 4% | 2.5 ± 0.1 µM | 100% | – | – | – |
| CCC(=O)CCCCC[C@@H]1NC(=O)[C@H]2CCCCN2C(=O)[C@H]([C@@H](C)CC)NC(=O)[C@H](Cc2cn(OC)c3ccccc23)NC1=O [Apicidin] | – | 83.5 ± 1.4% | 1.5 ± 0.1 µM | 83% | – | – | minimum concentration at which all C. parvum growth was inhibited (C. parvum [2]): 45 µM |
| CN(C)c1ccc(C(=O)NCCCCCCC(=O)NO)cc1 [M-344] | 71.3 ± 1.7% | – | – | – | 2.3 ± 0.2 µM | 71% | – |
| O=C1c2ccccc2C(=O)c2c(NCCc3ccc(O)cc3)ccc(NCCc3ccc(O)cc3)c21 [BML-266] | 64.7 ± 3.9% | – | – | – | 51.2 ± 0.6 µM | 97% | – |
| CC(=O)Oc1ccccc1C(=O)Nc1ncc([N+](=O)[O-])s1 [nitazoxanide] | – | – | – | – | – | – | Density of bands of H3K9Ac/H3 normalized by the loading control [3]: increased; reduction of the parasite in C. parvum-infected SCID mice (C. parvum [4]): ineffective; relative number of C. parvum (C. parvum [5]): 44.9 ± 7.3%; IC50 (C. parvum [6]): 3.7 µM; IC50 (C. parvum [6]; listed as Nitazoxanide): ~3.7 µM |
